Source: ChEMBL document CHEMBL1156975, “Discovery and SAR of potent, orally available 2,8-diaryl-quinoxalines as a new class of JAK2 inhibitors” (Bioorg Med Chem Lett, 2010)
≈ marks a conversion by molar mass, not a printed value.

Tested on: not listed separately
Test: Volume of distribution in iv dosed rat
Assay type: ADME, organism-based
Conditions: in vivo
Method in brief: (§1)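 Conscious rats given an iv bolus, then oral dosing at 3 mg/kg as a suspension in 0.5% carboxymethyl cellulose in bidistilled water. Clearance, volume of distribution, terminal half-life, oral AUC and bioavailability were derived.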

Vd [L/kg] | Compound
6.75 | CNS(=O)(=O)c1ccc(-c2cccc3ncc(-c4cc(OC)c(OC)c(OC)c4)nc23)cc1

Tested on: not listed separately
Test: Half life in rat at 1 mg/kg, iv after 48 hrs by MS/MS analysis
Conditions: in vivo

half-life at 48 h [h] | Compound
13.4 | CN1CCN(c2ccc(-c3cnc4cccc(-c5cc(F)c(CN6CCOCC6)c(F)c5)c4n3)cc2)CC1
4.8 | CN1CCN(c2ccc(-c3cnc4cccc(-c5cc(F)c(CN6CCS(=O)(=O)CC6)c(F)c5)c4n3)cn2)CC1

Tested on: not listed separately
Test: AUC in rat at 1 mg/kg, iv after 48 hrs by MS/MS analysis
Assay type: ADME, organism-based
Design: time < 48 hr, dose 1 mg/kg, route intravenous
Conditions: plasma
Method in brief: (§2)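 Conscious, fed, permanently cannulated female rats, n=4; 1 mg/kg iv via femoral vein in 30% NMP/PEG200, and 3 mg/kg po by gavage in 50% aqueous PEG200, crossover with 48 h washout. Arterial blood was sampled for 48 h (iv) or 24 h (po), precipitated with CH3CN, and measured by C18 HPLC-MS/MS.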

AUC at 48 h [µM·h] | Compound
1.65 | CN1CCN(c2ccc(-c3cnc4cccc(-c5cc(F)c(CN6CCOCC6)c(F)c5)c4n3)cc2)CC1
0.76 | CN1CCN(c2ccc(-c3cnc4cccc(-c5cc(F)c(CN6CCS(=O)(=O)CC6)c(F)c5)c4n3)cn2)CC1

Compound | AUC at 48 h [µM·h]
Fc1cc(-c2cccc3ncc(-c4cnn(C5CCNCC5)c4)nc23)cc(F)c1CN1CCOCC1 | 1.47

Biological target: T1, Tyrosine-protein kinase JAK3 (Homo sapiens, UniProt P52333)
T1 sequence (P52333 whole entry): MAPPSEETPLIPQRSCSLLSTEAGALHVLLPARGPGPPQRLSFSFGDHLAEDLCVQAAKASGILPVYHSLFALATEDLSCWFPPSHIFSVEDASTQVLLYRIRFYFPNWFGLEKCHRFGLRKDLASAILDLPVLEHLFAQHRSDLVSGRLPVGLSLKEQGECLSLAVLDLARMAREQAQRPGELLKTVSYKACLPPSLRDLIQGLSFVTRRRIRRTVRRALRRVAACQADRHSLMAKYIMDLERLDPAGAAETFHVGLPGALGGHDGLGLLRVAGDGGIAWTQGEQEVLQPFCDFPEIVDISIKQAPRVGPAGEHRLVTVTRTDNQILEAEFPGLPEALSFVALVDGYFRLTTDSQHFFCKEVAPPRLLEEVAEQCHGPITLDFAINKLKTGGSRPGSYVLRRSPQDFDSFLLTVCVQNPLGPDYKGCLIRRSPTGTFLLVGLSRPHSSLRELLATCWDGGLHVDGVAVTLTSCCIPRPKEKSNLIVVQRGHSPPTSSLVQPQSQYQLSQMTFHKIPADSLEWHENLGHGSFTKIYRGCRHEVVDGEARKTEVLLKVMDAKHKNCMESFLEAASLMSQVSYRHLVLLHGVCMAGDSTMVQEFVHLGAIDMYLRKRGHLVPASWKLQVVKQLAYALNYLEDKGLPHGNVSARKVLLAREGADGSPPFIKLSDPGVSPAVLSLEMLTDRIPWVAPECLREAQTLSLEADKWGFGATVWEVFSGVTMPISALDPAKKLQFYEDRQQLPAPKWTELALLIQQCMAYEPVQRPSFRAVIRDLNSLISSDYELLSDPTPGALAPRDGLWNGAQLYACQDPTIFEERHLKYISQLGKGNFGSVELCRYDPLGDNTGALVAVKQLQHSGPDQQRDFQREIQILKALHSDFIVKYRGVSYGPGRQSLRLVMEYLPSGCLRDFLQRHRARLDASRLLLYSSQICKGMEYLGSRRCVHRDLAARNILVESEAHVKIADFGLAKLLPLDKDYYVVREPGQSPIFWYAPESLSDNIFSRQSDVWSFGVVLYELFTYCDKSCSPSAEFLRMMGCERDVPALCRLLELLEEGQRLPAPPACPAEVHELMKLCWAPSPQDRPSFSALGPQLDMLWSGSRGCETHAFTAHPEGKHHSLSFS
Conditions: not given

IC50 [nM] | Compound
> 10000 | COc1cc(-c2cnc3cc(F)cc(-c4ccc(CC(=O)N5CCOCC5)cc4)c3n2)cc(OC)c1OC
166 | CN1CCN(c2ccc(-c3cnc4cccc(-c5cc(F)c(CN6CCOCC6)c(F)c5)c4n3)cc2)CC1
1300 | CNS(=O)(=O)c1ccc(-c2cccc3ncc(-c4cc(OC)c(OC)c(OC)c4)nc23)cc1
230 | CN1CCN(c2ccc(-c3cnc4cccc(-c5cc(F)c(CN6CCS(=O)(=O)CC6)c(F)c5)c4n3)cn2)CC1

Tested on: not listed separately
Test: Volume of distribution at steady state in rat at 1 mg/kg, iv or 3 mg/kg, po by MS/MS analysis
Assay type: ADME, organism-based
Conditions: in vivo, read-out: Vdss
Method in brief: as §2

Vd [L/kg] | Compound
18.9 | CN1CCN(c2ccc(-c3cnc4cccc(-c5cc(F)c(CN6CCOCC6)c(F)c5)c4n3)cc2)CC1
13.2 | CN1CCN(c2ccc(-c3cnc4cccc(-c5cc(F)c(CN6CCS(=O)(=O)CC6)c(F)c5)c4n3)cn2)CC1

Compound | Vd [L/kg]
Fc1cc(-c2cccc3ncc(-c4cnn(C5CCNCC5)c4)nc23)cc(F)c1CN1CCOCC1 | 33

Tested on: not listed separately
Test: Oral bioavailability in rat at 3 mg/kg after 24 hrs by MS/MS analysis
Assay type: ADME, organism-based
Conditions: in vivo
Method in brief: as §2

bioavailability [%] | Compound
100 | CN1CCN(c2ccc(-c3cnc4cccc(-c5cc(F)c(CN6CCOCC6)c(F)c5)c4n3)cc2)CC1
100 | CN1CCN(c2ccc(-c3cnc4cccc(-c5cc(F)c(CN6CCS(=O)(=O)CC6)c(F)c5)c4n3)cn2)CC1

Compound | bioavailability [%]
Fc1cc(-c2cccc3ncc(-c4cnn(C5CCNCC5)c4)nc23)cc(F)c1CN1CCOCC1 | 31

Tested on: Rattus norvegicus
Test: Oral bioavailability in rat at 3 mg/kg
Assay type: ADME, organism-based
Conditions: in vivo
Method in brief: as §1

F [%] | Compound
34 | CNS(=O)(=O)c1ccc(-c2cccc3ncc(-c4cc(OC)c(OC)c(OC)c4)nc23)cc1

Biological target: Tyrosine-protein kinase JAK2 (Homo sapiens, UniProt O60674)
Sequence (O60674 whole entry): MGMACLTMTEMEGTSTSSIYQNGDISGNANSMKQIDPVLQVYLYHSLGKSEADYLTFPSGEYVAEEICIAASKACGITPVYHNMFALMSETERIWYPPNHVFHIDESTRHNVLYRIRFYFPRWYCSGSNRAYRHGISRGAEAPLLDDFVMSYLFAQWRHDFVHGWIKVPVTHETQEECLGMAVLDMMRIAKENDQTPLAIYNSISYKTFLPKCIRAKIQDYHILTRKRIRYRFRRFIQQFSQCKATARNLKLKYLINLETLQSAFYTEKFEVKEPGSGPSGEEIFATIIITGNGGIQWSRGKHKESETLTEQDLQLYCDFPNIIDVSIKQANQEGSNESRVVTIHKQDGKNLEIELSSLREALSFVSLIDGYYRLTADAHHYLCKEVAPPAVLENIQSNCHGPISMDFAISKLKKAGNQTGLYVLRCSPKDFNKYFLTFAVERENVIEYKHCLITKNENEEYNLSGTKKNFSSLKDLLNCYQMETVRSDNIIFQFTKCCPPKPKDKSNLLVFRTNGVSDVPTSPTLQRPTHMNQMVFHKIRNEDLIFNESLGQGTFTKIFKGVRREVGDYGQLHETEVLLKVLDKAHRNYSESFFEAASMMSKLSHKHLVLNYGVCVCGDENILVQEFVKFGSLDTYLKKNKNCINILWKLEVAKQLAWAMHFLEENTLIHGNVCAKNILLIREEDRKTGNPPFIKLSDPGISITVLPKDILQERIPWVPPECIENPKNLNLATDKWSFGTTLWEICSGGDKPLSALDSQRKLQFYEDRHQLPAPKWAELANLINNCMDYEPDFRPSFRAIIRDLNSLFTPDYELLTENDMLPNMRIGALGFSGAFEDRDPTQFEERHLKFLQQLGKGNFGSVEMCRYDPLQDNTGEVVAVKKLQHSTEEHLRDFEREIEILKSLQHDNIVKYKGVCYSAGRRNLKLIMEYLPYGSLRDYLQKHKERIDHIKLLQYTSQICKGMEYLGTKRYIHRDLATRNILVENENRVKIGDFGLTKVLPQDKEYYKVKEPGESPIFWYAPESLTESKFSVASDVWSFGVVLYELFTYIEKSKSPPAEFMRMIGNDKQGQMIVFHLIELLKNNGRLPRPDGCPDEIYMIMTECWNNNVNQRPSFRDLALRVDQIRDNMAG
Conditions: not given

IC50 [nM] | Compound
101 | COc1cc(-c2cnc3cc(F)cc(-c4ccc(CC(=O)N5CCOCC5)cc4)c3n2)cc(OC)c1OC
4.3 | CN1CCN(c2ccc(-c3cnc4cccc(-c5cc(F)c(CN6CCOCC6)c(F)c5)c4n3)cc2)CC1
6.8 | CN1CCN(c2ccc(-c3cnc4cccc(-c5cc(F)c(CN6CCS(=O)(=O)CC6)c(F)c5)c4n3)cn2)CC1

Tested on: not listed separately
Test: Cmax in rat at 3 mg/kg, po or 1 mg/kg, iv by MS/MS analysis
Assay type: ADME, organism-based
Conditions: in vivo
Method in brief: as §2

Cmax [nM] | Compound
74 | CN1CCN(c2ccc(-c3cnc4cccc(-c5cc(F)c(CN6CCOCC6)c(F)c5)c4n3)cc2)CC1
47 | CN1CCN(c2ccc(-c3cnc4cccc(-c5cc(F)c(CN6CCS(=O)(=O)CC6)c(F)c5)c4n3)cn2)CC1

Compound | Cmax [nM]
Fc1cc(-c2cccc3ncc(-c4cnn(C5CCNCC5)c4)nc23)cc(F)c1CN1CCOCC1 | 16

Tested on: Rattus norvegicus
Test: AUC in rat at 3 mg/kg, po
Assay type: ADME, organism-based, Plasma
Design: dose 3 mg/kg, route oral
Conditions: in vivo
Method in brief: as §1

AUC [µg·min/mL] | Compound
4 | CNS(=O)(=O)c1ccc(-c2cccc3ncc(-c4cc(OC)c(OC)c(OC)c4)nc23)cc1

Tested on: not listed separately
Test: Terminal half life in iv dosed rat
Assay type: ADME, organism-based
Conditions: in vivo, read-out: beta t1/2 (converted)
Method in brief: as §1

half-life [h] | Compound
1.69 | CNS(=O)(=O)c1ccc(-c2cccc3ncc(-c4cc(OC)c(OC)c(OC)c4)nc23)cc1

Tested on: not listed separately
Test: Growth inhibition of human SET2 cells expressing JAK2V617F mutant after 72 hrs by colorimetric WST1 assay
Assay type: functional
Conditions: SET-2, 72 h
Method in brief: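 Megakaryoblastic SET-2 cells were grown in RPMI with 10% FCS, 2 mM L-glutamine and 1% penicillin/streptomycin. Cells were exposed to an 8-point compound concentration range for 72 h. Proliferation was read by WST-1 colorimetric viability, relative to DMSO vehicle controls.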

Compound | GI50 [nM]
Fc1cc(-c2cccc3ncc(-c4cnn(C5CCNCC5)c4)nc23)cc(F)c1CN1CCOCC1 | 88
CN1CCN(c2ccc(-c3cnc4cccc(-c5cc(F)c(CN6CCOCC6)c(F)c5)c4n3)cc2)CC1 | 152
CN1CCN(c2ccc(-c3cnc4cccc(-c5cc(F)c(CN6CCS(=O)(=O)CC6)c(F)c5)c4n3)cn2)CC1 | 98

Biological target: Non-receptor tyrosine-protein kinase TYK2 (Homo sapiens, UniProt P29597)
Sequence (P29597 whole entry): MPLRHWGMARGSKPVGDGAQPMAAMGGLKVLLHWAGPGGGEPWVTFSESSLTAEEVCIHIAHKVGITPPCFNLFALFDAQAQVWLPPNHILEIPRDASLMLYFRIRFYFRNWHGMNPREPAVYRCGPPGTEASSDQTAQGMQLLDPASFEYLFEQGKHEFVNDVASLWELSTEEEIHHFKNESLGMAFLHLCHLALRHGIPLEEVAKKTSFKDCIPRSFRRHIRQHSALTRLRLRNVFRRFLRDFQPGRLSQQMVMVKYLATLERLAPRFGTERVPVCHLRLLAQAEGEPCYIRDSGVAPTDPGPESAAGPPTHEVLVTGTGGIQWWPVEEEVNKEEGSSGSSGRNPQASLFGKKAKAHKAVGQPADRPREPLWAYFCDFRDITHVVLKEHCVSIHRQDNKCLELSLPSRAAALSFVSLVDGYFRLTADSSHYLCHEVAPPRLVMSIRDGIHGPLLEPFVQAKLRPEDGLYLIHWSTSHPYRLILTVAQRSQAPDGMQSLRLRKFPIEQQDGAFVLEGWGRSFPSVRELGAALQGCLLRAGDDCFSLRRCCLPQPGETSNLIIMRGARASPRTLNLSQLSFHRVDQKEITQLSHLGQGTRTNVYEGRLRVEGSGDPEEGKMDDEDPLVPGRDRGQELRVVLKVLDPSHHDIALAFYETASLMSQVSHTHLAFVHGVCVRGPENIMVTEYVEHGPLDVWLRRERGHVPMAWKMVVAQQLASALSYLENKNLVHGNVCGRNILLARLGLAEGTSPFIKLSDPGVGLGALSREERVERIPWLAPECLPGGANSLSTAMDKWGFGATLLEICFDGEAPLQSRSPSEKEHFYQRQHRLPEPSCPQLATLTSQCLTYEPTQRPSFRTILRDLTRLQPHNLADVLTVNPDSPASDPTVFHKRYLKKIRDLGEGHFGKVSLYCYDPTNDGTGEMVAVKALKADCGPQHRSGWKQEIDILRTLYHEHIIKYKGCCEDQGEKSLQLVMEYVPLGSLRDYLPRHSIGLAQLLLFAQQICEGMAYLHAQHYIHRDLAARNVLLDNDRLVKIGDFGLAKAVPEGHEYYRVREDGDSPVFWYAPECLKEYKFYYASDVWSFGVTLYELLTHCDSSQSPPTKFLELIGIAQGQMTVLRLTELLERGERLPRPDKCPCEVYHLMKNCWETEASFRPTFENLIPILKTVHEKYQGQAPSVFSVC
Test: Inhibition of recombinant GST tagged TYK2 protein after 60 mins using FITC-Ahx-KKSRGDYMTMQIG-NH2 substrate
Conditions: not given

IC50 [nM] | Compound
> 10000 | COc1cc(-c2cnc3cc(F)cc(-c4ccc(CC(=O)N5CCOCC5)cc4)c3n2)cc(OC)c1OC
94 | CN1CCN(c2ccc(-c3cnc4cccc(-c5cc(F)c(CN6CCOCC6)c(F)c5)c4n3)cc2)CC1
640 | CNS(=O)(=O)c1ccc(-c2cccc3ncc(-c4cc(OC)c(OC)c(OC)c4)nc23)cc1
86 | CN1CCN(c2ccc(-c3cnc4cccc(-c5cc(F)c(CN6CCS(=O)(=O)CC6)c(F)c5)c4n3)cn2)CC1

Tested on: not listed separately
Test: Dissociation constant, pKa of the compound
Assay type: physicochemical
Conditions: not given

pKa | Compound
4.5 | CN1CCN(c2ccc(-c3cnc4cccc(-c5cc(F)c(CN6CCOCC6)c(F)c5)c4n3)cc2)CC1
3.6 | CN1CCN(c2ccc(-c3cnc4cccc(-c5cc(F)c(CN6CCS(=O)(=O)CC6)c(F)c5)c4n3)cn2)CC1

Compound | pKa
Fc1cc(-c2cccc3ncc(-c4cnn(C5CCNCC5)c4)nc23)cc(F)c1CN1CCOCC1 | 5.5

Tested on: not listed separately
Test: Clearance in rat at 1 mg/kg, iv after 48 hrs by MS/MS analysis
Conditions: in vivo

clearance at 48 h [mL/min/kg] | Compound
19 | CN1CCN(c2ccc(-c3cnc4cccc(-c5cc(F)c(CN6CCOCC6)c(F)c5)c4n3)cc2)CC1
39 | CN1CCN(c2ccc(-c3cnc4cccc(-c5cc(F)c(CN6CCS(=O)(=O)CC6)c(F)c5)c4n3)cn2)CC1

Tested on: not listed separately
Test: Aqueous solubility at pH 6.8
Assay type: physicochemical
Conditions: not given

solubility [µg/mL] | Compound
4 (≈ 7.76 µM) | CN1CCN(c2ccc(-c3cnc4cccc(-c5cc(F)c(CN6CCOCC6)c(F)c5)c4n3)cc2)CC1
4 (≈ 7.08 µM) | CN1CCN(c2ccc(-c3cnc4cccc(-c5cc(F)c(CN6CCS(=O)(=O)CC6)c(F)c5)c4n3)cn2)CC1

Compound | solubility [µg/mL]
Fc1cc(-c2cccc3ncc(-c4cnn(C5CCNCC5)c4)nc23)cc(F)c1CN1CCOCC1 | > 1500

Tested on: not listed separately
Test: Partition coefficient, log P of the compound
Assay type: physicochemical
Conditions: octanol/water

logP | Compound
4 | CN1CCN(c2ccc(-c3cnc4cccc(-c5cc(F)c(CN6CCOCC6)c(F)c5)c4n3)cc2)CC1
3.8 | CN1CCN(c2ccc(-c3cnc4cccc(-c5cc(F)c(CN6CCS(=O)(=O)CC6)c(F)c5)c4n3)cn2)CC1

Biological target: Tyrosine-protein kinase JAK1 (Homo sapiens, UniProt P23458)
Sequence (P23458 whole entry): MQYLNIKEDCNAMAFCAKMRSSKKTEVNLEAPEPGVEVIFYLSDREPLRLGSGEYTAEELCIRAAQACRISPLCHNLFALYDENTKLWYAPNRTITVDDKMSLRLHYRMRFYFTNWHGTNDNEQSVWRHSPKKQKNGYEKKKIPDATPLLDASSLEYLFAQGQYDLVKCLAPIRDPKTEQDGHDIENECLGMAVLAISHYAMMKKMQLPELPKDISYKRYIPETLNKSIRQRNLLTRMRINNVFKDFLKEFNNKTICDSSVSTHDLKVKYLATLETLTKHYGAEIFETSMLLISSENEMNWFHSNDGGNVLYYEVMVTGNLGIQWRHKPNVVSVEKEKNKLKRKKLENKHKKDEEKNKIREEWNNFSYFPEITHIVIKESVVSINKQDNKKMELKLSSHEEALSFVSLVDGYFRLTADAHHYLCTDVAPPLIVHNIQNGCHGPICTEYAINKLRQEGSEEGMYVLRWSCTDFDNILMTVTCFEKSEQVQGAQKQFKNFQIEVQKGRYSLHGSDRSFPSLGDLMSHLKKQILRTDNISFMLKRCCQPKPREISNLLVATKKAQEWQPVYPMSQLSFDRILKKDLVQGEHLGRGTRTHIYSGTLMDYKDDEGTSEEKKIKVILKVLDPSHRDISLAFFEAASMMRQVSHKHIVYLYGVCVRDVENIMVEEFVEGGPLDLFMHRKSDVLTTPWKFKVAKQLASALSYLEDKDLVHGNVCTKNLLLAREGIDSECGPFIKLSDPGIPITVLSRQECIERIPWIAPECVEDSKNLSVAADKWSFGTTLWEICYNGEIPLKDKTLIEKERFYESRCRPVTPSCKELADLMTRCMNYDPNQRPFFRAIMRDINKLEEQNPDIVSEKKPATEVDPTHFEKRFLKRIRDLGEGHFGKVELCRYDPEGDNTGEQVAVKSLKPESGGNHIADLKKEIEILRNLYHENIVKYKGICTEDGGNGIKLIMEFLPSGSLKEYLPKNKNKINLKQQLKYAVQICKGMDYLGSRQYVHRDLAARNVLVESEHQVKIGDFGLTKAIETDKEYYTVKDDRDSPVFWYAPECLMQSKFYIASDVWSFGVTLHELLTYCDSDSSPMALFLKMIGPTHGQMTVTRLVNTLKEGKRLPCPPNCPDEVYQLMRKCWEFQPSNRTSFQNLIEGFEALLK
Test: Inhibition of recombinant GST tagged JAK1 protein after 60 mins using FITC-Ahx-KKSRGDYMTMQIG-NH2 substrate
Conditions: not given

IC50 [nM] | Compound
940 | COc1cc(-c2cnc3cc(F)cc(-c4ccc(CC(=O)N5CCOCC5)cc4)c3n2)cc(OC)c1OC
28 | CN1CCN(c2ccc(-c3cnc4cccc(-c5cc(F)c(CN6CCOCC6)c(F)c5)c4n3)cc2)CC1
130 | CNS(=O)(=O)c1ccc(-c2cccc3ncc(-c4cc(OC)c(OC)c(OC)c4)nc23)cc1
82 | CN1CCN(c2ccc(-c3cnc4cccc(-c5cc(F)c(CN6CCS(=O)(=O)CC6)c(F)c5)c4n3)cn2)CC1

Biological target: Tyrosine-protein kinase ABL1 (Homo sapiens, UniProt P00519)
Sequence (P00519 whole entry): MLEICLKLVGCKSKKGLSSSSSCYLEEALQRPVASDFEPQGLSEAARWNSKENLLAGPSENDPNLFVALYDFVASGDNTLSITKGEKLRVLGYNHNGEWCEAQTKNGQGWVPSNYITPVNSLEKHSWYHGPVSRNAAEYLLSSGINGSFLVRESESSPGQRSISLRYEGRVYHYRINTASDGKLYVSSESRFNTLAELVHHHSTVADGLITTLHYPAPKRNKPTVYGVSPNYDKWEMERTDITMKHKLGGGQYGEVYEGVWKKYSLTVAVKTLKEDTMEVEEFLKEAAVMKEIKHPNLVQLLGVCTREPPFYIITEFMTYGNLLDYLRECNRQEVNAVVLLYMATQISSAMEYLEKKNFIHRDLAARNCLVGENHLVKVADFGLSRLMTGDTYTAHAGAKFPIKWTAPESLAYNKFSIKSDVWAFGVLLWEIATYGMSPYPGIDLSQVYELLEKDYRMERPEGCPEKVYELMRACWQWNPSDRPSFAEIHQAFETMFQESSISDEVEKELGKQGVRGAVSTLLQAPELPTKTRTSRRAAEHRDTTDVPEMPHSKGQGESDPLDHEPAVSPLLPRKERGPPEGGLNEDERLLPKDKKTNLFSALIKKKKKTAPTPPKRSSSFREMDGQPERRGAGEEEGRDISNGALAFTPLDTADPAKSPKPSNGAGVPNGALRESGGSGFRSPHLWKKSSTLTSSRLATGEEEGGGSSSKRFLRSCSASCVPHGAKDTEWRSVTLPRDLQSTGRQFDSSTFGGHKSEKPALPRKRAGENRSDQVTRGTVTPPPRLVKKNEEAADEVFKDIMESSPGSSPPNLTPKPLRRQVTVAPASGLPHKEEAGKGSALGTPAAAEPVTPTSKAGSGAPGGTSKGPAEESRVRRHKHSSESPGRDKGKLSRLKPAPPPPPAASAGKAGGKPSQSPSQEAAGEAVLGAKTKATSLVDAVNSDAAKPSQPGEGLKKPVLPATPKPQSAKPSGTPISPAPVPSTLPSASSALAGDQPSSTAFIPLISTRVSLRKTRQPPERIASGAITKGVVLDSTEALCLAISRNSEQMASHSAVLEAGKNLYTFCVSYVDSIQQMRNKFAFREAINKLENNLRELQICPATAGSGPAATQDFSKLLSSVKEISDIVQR
Conditions: not given

Compound | IC50 [nM]
Fc1cc(-c2cccc3ncc(-c4cnn(C5CCNCC5)c4)nc23)cc(F)c1CN1CCOCC1 | 80

Tested on: not listed separately
Test: Tmax in rat at 3 mg/kg, po or 1 mg/kg, iv by MS/MS analysis
Assay type: ADME, organism-based
Conditions: in vivo
Method in brief: as §2

Tmax [h] | Compound
5.8 | CN1CCN(c2ccc(-c3cnc4cccc(-c5cc(F)c(CN6CCOCC6)c(F)c5)c4n3)cc2)CC1
8 | CN1CCN(c2ccc(-c3cnc4cccc(-c5cc(F)c(CN6CCS(=O)(=O)CC6)c(F)c5)c4n3)cn2)CC1

Compound | Tmax [h]
Fc1cc(-c2cccc3ncc(-c4cnn(C5CCNCC5)c4)nc23)cc(F)c1CN1CCOCC1 | 7
